Article PMC6885571 (International Journal of Nanomedicine, 2019)
≈ marks a conversion by molar mass, not a printed value. Each block holds one compound with its values, some of them ahead of it.

Experiments:
hCMEC/D3 cells = assay: Cellular uptake and transporter/endocytosis inhibition assay; type: cell-based, human; details: 30 min pre-incubation with inhibitor
In short: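 hCMEC/D3 cells grown to 90% confluence, then pre-incubated 30 min at 37 °C, 5% CO2 with one inhibitor: verapamil 10 µM, MK571 10 µM, ko143 1 µM, […], aprotinin 200 µg/mL, colchicine 2.5 µM or […]. Nanoemulsion or HupA solution added for 1 h. Cells washed with ice-cold PBS, lysed in 1% Triton X-100, dichloromethane-extracted and analysed by HPLC; mean±SD, n=3.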

nasal mucosa = assay: Test for nasal toxicity of NEs; type: in vivo, Wistar rats; details: rats, intranasal, 14 consecutive days; mucosa on days 1, 7, 14
In short: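 Male Wistar rats (200 g), four groups of three, dosed intranasally. Groups: saline (negative control), 1% sodium deoxycholate in 50 µL saline (positive control), or one of two nanoemulsions for 14 consecutive days. Nasal mucosa collected after sacrifice on days 1, 7 and 14, fixed 24 h in 10% buffered formalin, dehydrated in ethanol, cleared in xylene and paraffin-embedded. Sections stained with H&E and examined by light microscopy.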

[1] = Saturation solubility of HupA in oils, surfactants and co-surfactants; type: physicochemical; details: thermodynamic from solid
In short: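 Excess HupA added to 0.2 mL vehicle, vortexed 10 min, then kept 24 h at 37±0.5 °C in a shaking water bath. Mixture centrifuged at 6000 rpm for 10 min and supernatant filtered (0.45 µm). 0.1 mL diluted in methanol and dissolved drug quantified by HPLC.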

[2] = In vitro drug release, dialysis bag in phosphate buffer pH 6.8; type: physicochemical; details: at 24 h; phosphate buffer pH 6.8, 37 °C
In short: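 Dialysis bag (12–14 kDa cut-off), pre-soaked overnight in medium, held 1 mL of freshly prepared nanoemulsion (5 mg/mL drug). Bag placed in 100 mL phosphate buffer pH 6.8 at 37 °C, shaken at 50 rpm. At set times 4 mL was withdrawn and replaced with fresh medium. HupA measured by HPLC (C18, methanol–water 43:57, 308 nm), plotted as cumulative % released versus time. Drug suspension run under the same sink conditions.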

[3] = Pharmacokinetic study after intranasal administration; type: in vivo, Wistar rats; details: rats
In short: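 Wistar rats (200±20 g) anaesthetised with 10% chloral hydrate received 50 µL of formulation through a PE 10 tube inserted 1 cm into the nostril. Orbital blood and tissues taken at 0.083–24 h (11 points). Plasma or tissue homogenate alkalised with 2 mol/L NaOH, extracted with 2 mL ethyl acetate, dried under nitrogen, redissolved in methanol and assayed by HPLC. Parameters calculated by software; mean±SD, n=6.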

Compound: Aprotinin
effect of inhibitor on transport of HupA-NE across the cells (hCMEC/D3 cells; then HupA-NE 1 h): restricted transport
effect of inhibitor on Lf-HupA-NE transport (hCMEC/D3 cells; then Lf-HupA-NE 1 h): mildly reduced

Compound: C[C@H](CCC(=O)[O-])[C@H]1CC[C@H]2[C@@H]3CC[C@@H]4C[C@H](O)CC[C@]4(C)[C@H]3C[C@H](O)[C@]12C.[Na+] [1% deoxycholic acid sodium solution, deoxycholic acid sodium]
nasal mucosa toxicity (histology) (nasal mucosa): extensive damage to the nasal mucosa

solubility at 24 h ([1]; Capryol90, 37 °C, oil or lipid): 38.33 ± 0.15 mg/mL (≈ 158 mM)
solubility at 24 h ([1]; Cremophor EL, 37 °C): 34.7 ± 0.09 mg/mL (≈ 143 mM)
solubility at 24 h ([1]; Grape seed oil, 37 °C, oil or lipid): 1.96 ± 0.01 mg/mL (≈ 8.09 mM)
solubility at 24 h ([1]; L.A.S, 37 °C): 34.96 ± 0.13 mg/mL (≈ 144 mM)
solubility at 24 h ([1]; LABRAFIL M 1944 CS, 37 °C, oil or lipid): 19.7 ± 0.24 mg/mL (≈ 81.3 mM)
solubility at 24 h ([1]; Labrasol, 37 °C): 102.2 ± 0.65 mg/mL (≈ 422 mM)
solubility at 24 h ([1]; PEG400, 37 °C, organic solvent or mixture): 98.41 ± 0.35 mg/mL (≈ 406 mM)
solubility at 24 h ([1]; Plurol Oleique CC 497, 37 °C): 15.5 ± 0.31 mg/mL (≈ 64 mM)
solubility at 24 h ([1]; Propanediol, 37 °C, organic solvent or mixture): 65.3 ± 0.91 mg/mL (≈ 270 mM)
solubility at 24 h ([1]; Soybean oil, 37 °C, oil or lipid): 2.73 ± 0.07 mg/mL (≈ 11.3 mM)
solubility at 24 h ([1]; Span 80, 37 °C): 13.35 ± 0.12 mg/mL (≈ 55.1 mM)
solubility at 24 h ([1]; Tween 80, 37 °C): 21 ± 0.45 mg/mL (≈ 86.8 mM)
solubility at 24 h ([1]; isopropyl myristate (IPM), 37 °C, oil or lipid): 2.43 ± 0.01 mg/mL (≈ 10 mM)
Compound: C/C=C1\[C@H]2C=C(C)C[C@]1(N)c1ccc(=O)[nH]c1C2 [HupA, Huperzine A]

drug released [2]: 63%
AUC(0-t) ([3]; brain): 21.507 ng·h/mL
AUC(0-∞) ([3]; brain): 23.765 ng·h/mL
Cmax ([3]; brain): 13.29 ng/mL
MRT(0-t) ([3]; brain): 1.255 h
MRT(0-∞) ([3]; brain): 1.674 h
T1/2 ([3]; brain): 1.173 h
Tmax ([3]; brain): 0.25 h
AUC(0-t) ([3]; plasma): 51.188 ng·h/mL
AUC(0-∞) ([3]; plasma): 51.378 ng·h/mL
Cmax ([3]; plasma): 56.95 ng/mL
MRT(0-t) ([3]; plasma): 1.153 h
MRT(0-∞) ([3]; plasma): 1.439 h
T1/2 ([3]; plasma): 0.769 h
Tmax ([3]; plasma): 0.25 h
Compound: C/C=C1\[C@H]2C=C(C)C[C@]1(N)c1ccc(=O)[nH]c1C2 [HupA Solution]
